# From ChEMBL document CHEMBL2424622, “Development of amino-pyrimidine inhibitors of c-Jun N-terminal kinase (JNK): kinase profiling guided optimization of a 1,2,3-benzotriazole lead” (Bioorg Med Chem Lett, 2013)
# Key:
# [1] = molecular target: Cytochrome P450 2C9 (Homo sapiens, UniProt P11712); experiment: Inhibition of CYP2C9 (unknown origin); format: ADME
# [2] = AUC (0 to infinity) in Hanover-Wistar rat at 20 mg/kg, po; format: ADME, organism-based; parameters: time infinity, dose 20 mg/kg, route oral; settings: plasma
# [3] = AUC (0 to infinity) in Hanover-Wistar rat at 2 mg/kg, po; format: ADME, organism-based; parameters: time infinity, dose 2 mg/kg, route oral; settings: plasma
# [4] = AUC (0 to infinity) in Hanover-Wistar rat at 0.5 mg/kg, iv; format: ADME, organism-based; parameters: dose 0.5 mg/kg, route intravenous, time infinity; settings: plasma
# [5] = system: Rattus norvegicus; experiment: Cmax in Hanover-Wistar rat at 20 mg/kg, po; format: ADME, organism-based; parameters: dose 20 mg/kg, route oral; settings: in vivo
# [6] = Clearance in Hanover-Wistar rat at 0.5 mg/kg, iv; format: ADME, organism-based; parameters: dose 0.5 mg/kg, route intravenous; settings: in vivo
# [7] = Intrinsic clearance in rat liver microsomes measured per mg of protein; format: ADME, Microsome; settings: read-out: CLH
# [8] = Fraction unbound in human plasma; format: ADME, cell-free
# [9] = Intrinsic clearance in human liver microsomes measured per mg of protein; format: ADME, Microsome; settings: read-out: CLH
# [10] = Intrinsic permeability from basolateral to apical side in human Caco2 cells at 10 uM; format: ADME, cell-based; settings: Caco-2, read-out: permeability
# [11] = molecular target: MAP kinase p38 (Homo sapiens, UniProt O15264+Q15759+Q16539+P53778); experiment: Inhibition of p38 (unknown origin)-dependent HSP27 phosphorylation by cell-based assay
# [12] = molecular target: Myosin light chain kinase family member 4 (Homo sapiens, UniProt Q86YV6); experiment: Binding affinity to SgK085 (unknown origin)
# [13] = molecular target: NUAK family SNF1-like kinase 2 (Homo sapiens, UniProt Q9H093); experiment: Binding affinity to SNARK (unknown origin)
# [14] = molecular target: Ribosomal protein S6 kinase alpha-1 (Homo sapiens, UniProt Q15418); experiment: Binding affinity to RPS6KA1 (unknown origin)
# Chain of Ribosomal protein S6 kinase alpha-1 (Q15418 whole entry): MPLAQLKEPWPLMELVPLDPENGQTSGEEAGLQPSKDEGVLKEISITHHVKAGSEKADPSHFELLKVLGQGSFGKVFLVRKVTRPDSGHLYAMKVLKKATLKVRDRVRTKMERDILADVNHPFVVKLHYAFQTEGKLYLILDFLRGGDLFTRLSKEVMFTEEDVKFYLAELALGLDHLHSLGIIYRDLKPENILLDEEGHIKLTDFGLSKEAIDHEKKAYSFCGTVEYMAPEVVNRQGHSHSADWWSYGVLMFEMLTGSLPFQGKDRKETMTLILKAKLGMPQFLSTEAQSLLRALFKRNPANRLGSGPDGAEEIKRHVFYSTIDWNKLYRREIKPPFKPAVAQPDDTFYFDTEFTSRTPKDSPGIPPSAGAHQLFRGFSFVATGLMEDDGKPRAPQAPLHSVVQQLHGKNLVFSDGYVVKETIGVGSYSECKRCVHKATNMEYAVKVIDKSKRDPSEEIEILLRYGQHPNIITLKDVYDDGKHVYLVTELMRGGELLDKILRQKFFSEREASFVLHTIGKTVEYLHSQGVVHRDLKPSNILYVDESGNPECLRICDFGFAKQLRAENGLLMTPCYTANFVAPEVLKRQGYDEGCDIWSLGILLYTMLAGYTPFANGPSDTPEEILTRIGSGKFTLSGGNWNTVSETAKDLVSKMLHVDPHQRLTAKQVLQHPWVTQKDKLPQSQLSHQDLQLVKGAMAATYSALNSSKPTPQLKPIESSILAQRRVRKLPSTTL
# [15] = molecular target: Mitogen-activated protein kinase 11 (Homo sapiens, UniProt Q15759); experiment: Binding affinity to p38-beta (unknown origin)
# [16] = molecular target: Serine/threonine-protein kinase Nek7 (Homo sapiens, UniProt Q8TDX7); experiment: Binding affinity to NEK7 (unknown origin)
# [17] = molecular target: MAP kinase-interacting serine/threonine-protein kinase 1 (Homo sapiens, UniProt Q9BUB5); experiment: Binding affinity to MKNK1 (unknown origin)
# Chain of MAP kinase-interacting serine/threonine-protein kinase 1 (Q9BUB5 whole entry): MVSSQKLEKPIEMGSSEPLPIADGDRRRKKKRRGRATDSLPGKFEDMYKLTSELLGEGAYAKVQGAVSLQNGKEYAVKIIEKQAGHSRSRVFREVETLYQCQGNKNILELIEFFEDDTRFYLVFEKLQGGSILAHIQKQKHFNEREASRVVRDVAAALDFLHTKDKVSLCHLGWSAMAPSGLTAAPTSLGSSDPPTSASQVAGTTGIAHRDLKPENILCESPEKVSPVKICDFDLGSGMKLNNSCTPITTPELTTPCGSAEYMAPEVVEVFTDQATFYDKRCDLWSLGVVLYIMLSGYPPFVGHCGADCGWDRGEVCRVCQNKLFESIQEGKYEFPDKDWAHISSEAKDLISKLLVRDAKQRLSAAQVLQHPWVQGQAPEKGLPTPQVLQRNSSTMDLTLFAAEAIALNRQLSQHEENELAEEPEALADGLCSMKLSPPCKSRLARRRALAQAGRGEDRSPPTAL
# [18] = molecular target: Serine/threonine-protein kinase Nek1 (Homo sapiens, UniProt Q96PY6); experiment: Binding affinity to NEK1 (unknown origin)
# [19] = molecular target: Dual specificity mitogen-activated protein kinase kinase 4 (Homo sapiens, UniProt P45985); experiment: Binding affinity to MEK4 (unknown origin)
# [20] = molecular target: Dual specificity mitogen-activated protein kinase kinase 6 (Homo sapiens, UniProt P52564); experiment: Binding affinity to MEK6 (unknown origin)
# [21] = molecular target: LIM domain kinase 1 (Homo sapiens, UniProt P53667); experiment: Binding affinity to LIMK1 (unknown origin)
# [22] = molecular target: Mitogen-activated protein kinase 9 (Homo sapiens, UniProt P45984); experiment: Binding affinity to JNK2 (unknown origin)
# [23] = molecular target: Mitogen-activated protein kinase 10 (Homo sapiens, UniProt P53779); experiment: Binding affinity to JNK3 (unknown origin)
# [24] = molecular target: Glycogen synthase kinase-3 beta (Homo sapiens, UniProt P49841); experiment: Binding affinity to GSK3B (unknown origin)
# Chain of Glycogen synthase kinase-3 beta (P49841 whole entry): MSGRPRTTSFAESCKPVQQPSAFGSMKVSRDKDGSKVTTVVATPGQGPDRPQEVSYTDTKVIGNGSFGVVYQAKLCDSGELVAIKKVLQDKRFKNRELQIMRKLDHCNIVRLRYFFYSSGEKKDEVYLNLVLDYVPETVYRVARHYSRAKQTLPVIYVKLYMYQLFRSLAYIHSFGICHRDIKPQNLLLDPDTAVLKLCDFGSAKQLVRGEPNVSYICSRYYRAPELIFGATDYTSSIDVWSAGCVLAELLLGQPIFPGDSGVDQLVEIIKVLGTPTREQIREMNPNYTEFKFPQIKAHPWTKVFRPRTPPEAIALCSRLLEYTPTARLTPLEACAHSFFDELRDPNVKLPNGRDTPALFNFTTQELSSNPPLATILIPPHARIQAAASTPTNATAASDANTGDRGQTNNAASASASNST
# [25] = molecular target: Mitogen-activated protein kinase 8 (Homo sapiens, UniProt P45983); experiment: Binding affinity to JNK1 (unknown origin)
# [26] = molecular target: Glycogen synthase kinase-3 alpha (Homo sapiens, UniProt P49840); experiment: Binding affinity to GSK3A (unknown origin)
# [27] = molecular target: eIF-2-alpha kinase GCN2 (Homo sapiens, UniProt Q9P2K8, S808G); experiment: Binding affinity to GCN2 kinase domain 2 S808G mutant (unknown origin)
# [28] = molecular target: Mitogen-activated protein kinase 15 (Homo sapiens, UniProt Q8TD08); experiment: Binding affinity to ERK8 (unknown origin)
# [29] = molecular target: Mitogen-activated protein kinase 7 (Homo sapiens, UniProt Q13164); experiment: Binding affinity to ERK5 (unknown origin)
# [30] = molecular target: Mitogen-activated protein kinase 4 (Homo sapiens, UniProt P31152); experiment: Binding affinity to ERK4 (unknown origin)
# [31] = molecular target: Mitogen-activated protein kinase 6 (Homo sapiens, UniProt Q16659); experiment: Binding affinity to ERK3 (unknown origin)
# [32] = molecular target: Mitogen-activated protein kinase 1 (Homo sapiens, UniProt P28482); experiment: Binding affinity to ERK2 (unknown origin)
# [33] = molecular target: Mitogen-activated protein kinase 3 (Homo sapiens, UniProt P27361); experiment: Binding affinity to ERK1 (unknown origin)
# [34] = molecular target: Serine/threonine-protein kinase DCLK3 (Homo sapiens, UniProt Q9C098); experiment: Binding affinity to DCAMKL3 (unknown origin)
# [35] = molecular target: Death-associated protein kinase 3 (Homo sapiens, UniProt O43293); experiment: Binding affinity to DAPK3 (unknown origin)
# [36] = molecular target: Death-associated protein kinase 1 (Homo sapiens, UniProt P53355); experiment: Binding affinity to DAPK1 (unknown origin)
# [37] = molecular target: Citron Rho-interacting kinase (Homo sapiens, UniProt O14578); experiment: Binding affinity to CIT (unknown origin)
# [38] = molecular target: Cyclin-dependent kinase 7 (Homo sapiens, UniProt P50613); experiment: Binding affinity to CDK7 (unknown origin)
# Chain of Cyclin-dependent kinase 7 (P50613 whole entry): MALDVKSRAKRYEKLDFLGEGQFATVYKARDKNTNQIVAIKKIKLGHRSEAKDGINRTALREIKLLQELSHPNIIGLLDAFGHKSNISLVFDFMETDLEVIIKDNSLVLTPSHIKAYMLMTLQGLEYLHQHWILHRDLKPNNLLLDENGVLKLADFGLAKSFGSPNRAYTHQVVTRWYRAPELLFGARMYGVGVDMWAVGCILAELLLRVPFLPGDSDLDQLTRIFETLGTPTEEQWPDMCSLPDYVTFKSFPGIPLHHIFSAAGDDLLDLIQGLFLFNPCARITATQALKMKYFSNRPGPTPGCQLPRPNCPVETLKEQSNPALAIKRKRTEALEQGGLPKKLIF
# [39] = molecular target: Cyclin-dependent kinase 11B (Homo sapiens, UniProt P21127); experiment: Binding affinity to CDC2L1 (unknown origin)
# [40] = molecular target: Atypical kinase COQ8B, mitochondrial (Homo sapiens, UniProt Q96D53); experiment: Binding affinity to ADCK4 (unknown origin)
# [41] = Clearance in human liver microsomes; format: ADME, Microsome; settings: read-out: CLH
# Procedure, shortened: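 Intrinsic clearance was measured in vitro in human liver microsomes and expressed per mg microsomal protein.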
# [42] = molecular target: Atypical kinase COQ8A, mitochondrial (Homo sapiens, UniProt Q8NI60); experiment: Binding affinity to ADCK3 (unknown origin)
# [43] = molecular target: Serine/threonine-protein kinase 25 (Homo sapiens) (UniProt O00506); experiment: Competitive binding affinity to STK25 (unknown origin) at 10 uM in presence of ATP relative to control
# [44] = molecular target: Serine/threonine-protein kinase 24 (Homo sapiens) (UniProt Q9Y6E0); experiment: Competitive binding affinity to STK24 (unknown origin) at 10 uM in presence of ATP relative to control
# [45] = molecular target: Serine/threonine-protein kinase SIK2 (Homo sapiens) (UniProt Q9H0K1); experiment: Competitive binding affinity to QIK (unknown origin) at 10 uM in presence of ATP relative to control
# [46] = molecular target: Activated CDC42 kinase 1 (Homo sapiens) (UniProt Q07912); experiment: Competitive binding affinity to ACK1 (unknown origin) at 10 uM in presence of ATP relative to control
# Chain of Activated CDC42 kinase 1 (Homo sapiens) (Q07912 whole entry, looked up): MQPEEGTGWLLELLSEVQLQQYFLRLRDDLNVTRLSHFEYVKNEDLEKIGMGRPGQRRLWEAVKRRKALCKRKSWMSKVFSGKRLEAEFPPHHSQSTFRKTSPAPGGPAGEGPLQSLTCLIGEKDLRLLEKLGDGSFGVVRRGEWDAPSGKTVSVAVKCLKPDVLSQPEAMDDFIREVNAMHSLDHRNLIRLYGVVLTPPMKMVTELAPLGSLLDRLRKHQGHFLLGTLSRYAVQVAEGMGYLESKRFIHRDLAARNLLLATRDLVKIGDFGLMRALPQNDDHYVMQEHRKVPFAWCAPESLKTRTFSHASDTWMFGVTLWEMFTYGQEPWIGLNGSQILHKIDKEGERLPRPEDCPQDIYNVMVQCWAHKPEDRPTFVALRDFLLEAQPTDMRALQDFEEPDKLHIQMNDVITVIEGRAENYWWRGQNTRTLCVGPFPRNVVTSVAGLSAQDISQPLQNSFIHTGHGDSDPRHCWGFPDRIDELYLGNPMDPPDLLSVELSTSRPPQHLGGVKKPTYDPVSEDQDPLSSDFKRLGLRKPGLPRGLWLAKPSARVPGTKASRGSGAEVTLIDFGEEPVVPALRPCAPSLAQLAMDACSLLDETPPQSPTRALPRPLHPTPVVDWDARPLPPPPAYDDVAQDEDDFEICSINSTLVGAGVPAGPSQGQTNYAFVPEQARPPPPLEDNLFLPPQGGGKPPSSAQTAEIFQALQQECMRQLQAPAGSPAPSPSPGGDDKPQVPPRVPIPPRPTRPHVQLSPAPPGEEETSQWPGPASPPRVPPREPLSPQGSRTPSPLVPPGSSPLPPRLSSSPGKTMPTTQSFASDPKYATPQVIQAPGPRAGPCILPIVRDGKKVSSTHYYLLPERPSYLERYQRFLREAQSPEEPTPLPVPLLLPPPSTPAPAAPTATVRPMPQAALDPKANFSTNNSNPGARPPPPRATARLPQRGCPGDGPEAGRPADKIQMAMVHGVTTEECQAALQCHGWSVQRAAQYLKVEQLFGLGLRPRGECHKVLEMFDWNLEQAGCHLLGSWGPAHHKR
# [47] = molecular target: Serine/threonine-protein kinase ULK3 (Mus musculus) (UniProt Q3U3Q1); experiment: Competitive binding affinity to mouse ULK3 at 10 uM in presence of ATP relative to control
# Chain of Serine/threonine-protein kinase ULK3 (Mus musculus) (Q3U3Q1 whole entry): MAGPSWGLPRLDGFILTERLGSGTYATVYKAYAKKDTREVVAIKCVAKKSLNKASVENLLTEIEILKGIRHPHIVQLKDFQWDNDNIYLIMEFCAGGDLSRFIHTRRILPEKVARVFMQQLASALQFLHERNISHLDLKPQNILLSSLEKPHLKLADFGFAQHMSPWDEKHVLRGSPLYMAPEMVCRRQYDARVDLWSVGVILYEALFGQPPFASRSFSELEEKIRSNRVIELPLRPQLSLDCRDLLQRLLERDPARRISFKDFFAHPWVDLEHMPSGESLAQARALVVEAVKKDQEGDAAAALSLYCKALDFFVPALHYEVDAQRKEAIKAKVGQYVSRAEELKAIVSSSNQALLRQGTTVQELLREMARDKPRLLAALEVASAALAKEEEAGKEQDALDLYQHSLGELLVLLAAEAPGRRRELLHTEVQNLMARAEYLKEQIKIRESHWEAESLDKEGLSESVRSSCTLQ
# [48] = molecular target: Serine/threonine-protein kinase 10 (Homo sapiens) (UniProt O94804); experiment: Competitive binding affinity to STK10 (unknown origin) at 10 uM in presence of ATP relative to control
# Chain of Serine/threonine-protein kinase 10 (Homo sapiens) (O94804 whole entry, looked up): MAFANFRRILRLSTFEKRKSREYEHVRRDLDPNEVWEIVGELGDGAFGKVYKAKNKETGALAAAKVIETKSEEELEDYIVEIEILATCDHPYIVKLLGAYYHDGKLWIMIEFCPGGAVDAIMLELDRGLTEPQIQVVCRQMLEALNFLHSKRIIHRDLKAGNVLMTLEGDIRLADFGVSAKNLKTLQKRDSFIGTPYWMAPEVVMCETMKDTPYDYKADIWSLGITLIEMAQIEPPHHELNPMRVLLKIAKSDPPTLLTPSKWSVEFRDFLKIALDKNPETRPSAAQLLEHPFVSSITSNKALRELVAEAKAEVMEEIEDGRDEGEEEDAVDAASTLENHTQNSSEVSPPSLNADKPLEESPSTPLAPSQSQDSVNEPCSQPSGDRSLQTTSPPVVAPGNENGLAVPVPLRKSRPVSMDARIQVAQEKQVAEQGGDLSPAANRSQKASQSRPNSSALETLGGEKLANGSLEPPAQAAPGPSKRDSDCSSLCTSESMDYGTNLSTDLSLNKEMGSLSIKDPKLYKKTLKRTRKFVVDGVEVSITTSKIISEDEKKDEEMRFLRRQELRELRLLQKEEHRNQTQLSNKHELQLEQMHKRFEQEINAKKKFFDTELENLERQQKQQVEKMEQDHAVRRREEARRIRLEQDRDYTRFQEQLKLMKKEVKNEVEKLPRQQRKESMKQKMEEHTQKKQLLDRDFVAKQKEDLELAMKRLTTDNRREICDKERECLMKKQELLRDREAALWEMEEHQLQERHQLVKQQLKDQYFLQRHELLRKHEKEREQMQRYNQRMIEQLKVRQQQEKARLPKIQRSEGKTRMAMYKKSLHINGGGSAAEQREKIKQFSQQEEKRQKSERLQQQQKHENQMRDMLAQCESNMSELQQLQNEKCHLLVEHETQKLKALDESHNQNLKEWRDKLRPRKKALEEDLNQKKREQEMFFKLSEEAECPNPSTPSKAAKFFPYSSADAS
# Chain of Cytochrome P450 2C9 (P11712 whole entry): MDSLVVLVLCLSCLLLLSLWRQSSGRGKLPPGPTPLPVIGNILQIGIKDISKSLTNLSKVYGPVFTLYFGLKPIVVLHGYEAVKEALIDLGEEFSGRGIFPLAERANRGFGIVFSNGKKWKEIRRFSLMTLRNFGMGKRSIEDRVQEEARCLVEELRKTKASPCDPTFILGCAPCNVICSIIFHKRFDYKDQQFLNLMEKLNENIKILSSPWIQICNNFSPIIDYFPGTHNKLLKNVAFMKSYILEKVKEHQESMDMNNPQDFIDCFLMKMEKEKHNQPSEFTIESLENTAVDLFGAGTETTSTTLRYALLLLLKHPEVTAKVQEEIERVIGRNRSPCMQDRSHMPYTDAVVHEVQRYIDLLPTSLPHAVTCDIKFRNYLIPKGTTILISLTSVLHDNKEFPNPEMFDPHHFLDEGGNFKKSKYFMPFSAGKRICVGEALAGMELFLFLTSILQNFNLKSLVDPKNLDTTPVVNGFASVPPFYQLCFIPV
compound,measurement,setting,value
O[C@H]1CC[C@H](Nc2nccc(-n3nnc4ccccc43)n2)CC1,IC50,[1],0.0078 µM
CS(=O)(=O)CCCOc1cccc2c1ccn2-c1ccnc(N[C@H]2CC[C@H](C(=O)N3CCC(O)CC3)CC2)n1,AUC(0-inf),[2],9.33 µg·h/mL
same,AUC(0-inf),[3],0.49 µg·h/mL
same,AUC(0-inf),[4],1.85 µg·h/mL
same,Cmax,[5],3.68 µg/mL
same,clearance,[6],0.276 L/h/kg
same,microsomal CLint,[7],52 µL/min/mg
same,fraction unbound,[8],0.05
same,microsomal CLint,[9],30 µL/min/mg
same,Papp B→A at 10 µM,[10],115 nm/s
same,IC50,[11],> 30 µM
same,Kd,[12],0.62 µM
same,Kd,[13],2.6 µM
same,Kd,[14],2.1 µM
same,Kd,[15],3.2 µM
same,Kd,[16],6.9 µM
same,Kd,[17],2.1 µM
same,Kd,[18],4 µM
same,Kd,[19],0.39 µM
same,Kd,[20],0.31 µM
same,Kd,[21],0.87 µM
same,Kd,[22],0.013 µM
same,Kd,[23],0.0018 µM
same,Kd,[24],5.4 µM
same,Kd,[25],0.00075 µM
same,Kd,[26],1.3 µM
same,Kd,[27],2.7 µM
same,Kd,[28],0.65 µM
same,Kd,[29],1.5 µM
same,Kd,[30],11 µM
same,Kd,[31],0.33 µM
same,Kd,[32],1.5 µM
same,Kd,[33],1.8 µM
same,Kd,[34],1.8 µM
same,Kd,[35],0.88 µM
same,Kd,[36],0.38 µM
same,Kd,[37],2.7 µM
same,Kd,[38],0.62 µM
same,Kd,[39],1.3 µM
same,Kd,[40],4.8 µM
same,microsomal CLint,[41],30 µL/min/mg
same,Kd,[42],0.49 µM
O[C@H]1CC[C@H](Nc2nccc(-c3n[nH]c4ccccc34)n2)CC1,inhibition,[43],85%
same,inhibition,[44],93%
same,inhibition,[45],< 50%
O=C([C@H]1CC[C@H](Nc2nccc(-n3nnc4ccccc43)n2)CC1)N1CCOCC1,inhibition,[46],< 50%
same,inhibition,[47],< 50%
same,inhibition,[48],< 50%
N[C@H]1CC[C@H](Nc2nccc(-n3nnc4ccccc43)n2)CC1,inhibition,[46],< 50%
same,inhibition,[47],< 50%
same,inhibition,[48],< 50%
